Series [1] can be described thus: melting temperature; fluorescence melt of hairpins on a sequencing array, two-state fit, raised by 9.35 °C to match UV melts. The conditions noted are these: sodium 0.088 M. A digest of the protocol:
(§1)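 Bootstrapped two-state fits yielded melting temperature and folding enthalpy for library hairpins. Cy3 fluorescence, with annealed Cy3 and quencher oligos, was imaged on a sequenced MiSeq flow cell in 50 mM Na-HEPES pH 8.0, 25 mM NaCl in 2.5 °C steps up to 60 °C, and normalised to pre-quench Cy3 and to control constructs. Four replicates were combined by inverse variance, and fitted temperatures were raised by 9.35 °C to match UV melts.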

Series [2] in a line: folding enthalpy; higher = less favourable; fluorescence melt of hairpins on a sequencing array, two-state fit. The conditions noted are these: sodium 0.088 M. The method in brief: as §1

Here are results for 37 sequences from the array DNA melting data of Ke et al. (doi:10.1101/2024.01.08.574731).

For the sequence GTGAAAGGAAACTTTCGC (.(((((....))))).), the Tm in series [1] amounted to 45.2 °C. In addition, the folding enthalpy in series [2] is -27.3 kcal/mol.
As for GCAAAGCGAAAGCCTTGC ((((.((....)).)))), the Tm in series [1] stood at 53 °C. The folding enthalpy in series [2] was -22.1 kcal/mol.
Turning to GTCTCGCGAAAGCGGAC (((.(((....)))))), the Tm in series [1] amounted to 53.7 °C. Moreover, the folding enthalpy in series [2] was -16.9 kcal/mol.
The like results for GCAAATCGAAAGATTGC (((.(((....)))))) were, in that order, 48.9 °C and -24 kcal/mol.
The like results for GTAGATCGAAAGATATAC (((.(((....))).))) were, in that order, 42.3 °C and -32.4 kcal/mol.
The like results for GCGCTCGAAAGAGATCGC ((((((....)))..))) were, in that order, 45.8 °C and -24.7 kcal/mol.
For the sequence GCGGCGCGAAAGCATCGC (((..((....))..))), the Tm in series [1] was found to be 61.4 °C. Also, the folding enthalpy in series [2] was -22.6 kcal/mol.
The like results for GCCTCCGAAAGGAAGGC ((((((....))).))) were, in that order, 62 °C and -31.9 kcal/mol.
The like results for GACCGCGAAAGCGGTGTC ((((((....)))..))) were, in that order, 63.8 °C and -8.7 kcal/mol.
As to GATCTTCAACAAGATC ((((((....)))))), the Tm in series [1] amounted to 38.3 °C. In series [2], the folding enthalpy is -25.1 kcal/mol.
For the sequence GGCATAGGAAACTGTGTC (.((.((....)).)).), the Tm in series [1] amounted to 33.5 °C. The folding enthalpy in series [2] is -23.9 kcal/mol.
The like results for CGGATTCGGAAACGACCG (((..(((....)))))) were, in that order, 35.7 °C and -17.8 kcal/mol.
The like results for GGTCAGGAAACTGACC ((((((....)))))) were, in that order, 59.9 °C and -44.5 kcal/mol.
The like results for GCGTCTGGAAACAGGTGC ((..(((....)))..)) were, in that order, 41.8 °C and -28.3 kcal/mol.
GAGGGGAAACCCTC (((((....))))): in series [1], the Tm is 54 °C. In addition, the folding enthalpy in series [2] was -24.7 kcal/mol.
In the case of ATGTTGAAAAACAT (((((....))))), the Tm in series [1] came out at 37 °C. In addition, in series [2], the folding enthalpy is -13 kcal/mol.
The like results for GATCGTATCTACGATC ((((((....)))))) were, in that order, 57.6 °C and -37.9 kcal/mol.
Consider GCCGGTCCGAAAGGAGGC (((..(((....)))))), for which the Tm in series [1] was 48 °C. Further, the folding enthalpy in series [2] is -21.9 kcal/mol.
The like results for GGAGCCGGAAACGACCCC ((.(.((....)).).)) were, in that order, 29.4 °C and -15.5 kcal/mol.
The like results for GAGTGGGGAAACTCACTC (((((.(....).))))) were, in that order, 49.2 °C and -40.9 kcal/mol.
Take GCTGATGGAAACATCGGC ((.((((....)))).)): in series [1], the Tm came to 54.1 °C. Moreover, the folding enthalpy in series [2] is -43 kcal/mol.
The like results for GATCCTACACAGGATC ((((((....)))))) were, in that order, 51.6 °C and -35.9 kcal/mol.
The like results for GCAGGGTCGAAAGACTGC (((..(((....)))))) were, in that order, 45.8 °C and -23.4 kcal/mol.
The like results for GGGATGACGAAAGTCCCC (((..(((....)))))) were, in that order, 42.9 °C and -18.4 kcal/mol.
With GATCGAAGGCTCGATC ((((((....)))))), the Tm in series [1] was determined as 50.1 °C. Further, the folding enthalpy in series [2] was -31 kcal/mol.
The like results for GTTCGGGGAAACCTGGAC ((.(.((....)).).)) were, in that order, 36.8 °C and -20.2 kcal/mol.
With GGTGACGGAAACGTCGTC (..((((....))))..), the Tm in series [1] is 42 °C. Further, in series [2], the folding enthalpy was -13.9 kcal/mol.
The like results for GAAGTGGGAAACCACTTC (((((((....))))))) were, in that order, 59.9 °C and -45.4 kcal/mol.
As for GTATGGGGAAACCCGTAC (((.(((....))).))), in series [1], the Tm stood at 49.1 °C. In addition, the folding enthalpy in series [2] is -34.5 kcal/mol.
GCATAGGAAACTATGC ((((((....)))))): the Tm in series [1] was found to be 53.7 °C. For the same sequence, the folding enthalpy in series [2] is -35.4 kcal/mol.
The like results for GTTCGAGGAAACTTGAGC (.((.((....)).)).) were, in that order, 29.9 °C and -20.3 kcal/mol.
The like results for CGCGGATGACTCCGCG ((((((....)))))) were, in that order, 66.7 °C and -43.1 kcal/mol.
GAATACCCGAAAGGGTTC (((..(((....)))))): in series [1], the Tm is 33 °C. Moreover, the folding enthalpy in series [2] is -7.33 kcal/mol.
As to GATCTCGGAAACGAGGTC ((.((((....)))).)), in series [1], the Tm was 50.2 °C. Moreover, the folding enthalpy in series [2] is -50.8 kcal/mol.
The like results for CGATCGGAAACGACATCG ((((((....)))..))) were, in that order, 32 °C and -24 kcal/mol.
The like results for GATCCTTGATAGGATC ((((((....)))))) were, in that order, 50.5 °C and -35.4 kcal/mol.
For the sequence GATCACTATGGTGATC ((((((....)))))), in series [1], the Tm was 59 °C. Further, the folding enthalpy in series [2] is -41.5 kcal/mol.
